This passage reports Activity and EC50 results from ChEMBL document CHEMBL3351942, “Rexinoids isolated from Sophora tonkinensis with a gene expression profile distinct from the synthetic rexinoid bexarotene” (J Nat Prod, 2014).

Usually EC50 stands for the midpoint of the concentration-response curve. Higher therefore signals lower potency in that assay.

The source made the active and inactive calls. The calls are words filed in the database; no cut-off is given here.

Type in all cases: cell-based
One assay has as its system RAW264.7. Description: Activation of RXR/LXR heterodimer in mouse RAW264.7 cells assessed as increase in ABCA1 mRNA level at 10 uM by quantitative RT-PCR analysis. The gist of the method: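 RAW264.7 macrophages in DMEM/10% FBS, exposed 24 h with or without LXR agonist T0901317; ABCA1 mRNA by SYBR green qRT-PCR, β-actin-normalized, fold vs vehicle; means ± SD of three determinants, one of three independent experiments; one-way ANOVA, Bonferroni.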

The target of assay [1] is T1, Peroxisome proliferator-activated receptor delta (Mus musculus) (UniProt P35396).
T1 sequence (whole entry): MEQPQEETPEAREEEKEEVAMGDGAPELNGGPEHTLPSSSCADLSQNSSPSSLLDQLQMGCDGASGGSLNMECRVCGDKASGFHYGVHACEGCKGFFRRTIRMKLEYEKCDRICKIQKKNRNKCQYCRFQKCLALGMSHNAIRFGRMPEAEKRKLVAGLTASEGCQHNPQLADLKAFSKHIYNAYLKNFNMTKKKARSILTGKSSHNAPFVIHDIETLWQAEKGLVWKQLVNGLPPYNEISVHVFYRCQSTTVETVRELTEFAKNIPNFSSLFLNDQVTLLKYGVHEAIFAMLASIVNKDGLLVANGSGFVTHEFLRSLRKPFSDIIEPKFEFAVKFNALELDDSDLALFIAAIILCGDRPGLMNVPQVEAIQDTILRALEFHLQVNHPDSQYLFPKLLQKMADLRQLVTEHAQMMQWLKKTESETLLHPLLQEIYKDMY
Description: Activation of PPARdelta in mouse C2C12 cells assessed as induction of ANGPTL4 mRNA expression at 10 uM after 24 hrs in presence of GW501516 by quantitative RT-PCR analysis. The gist of the method:
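Differentiated C2C12 myotubes (2% horse serum, 5 days) exposed 24 h with or without PPARδ agonist GW501516 (1 μM). mRNA quantified by SYBR green real-time RT-PCR, normalized to β-actin by delta-delta Ct, and expressed as fold induction vs vehicle; means ± SD of four determinants from one of two independent experiments; one-way ANOVA with Bonferroni.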

The next assay deals with F9. Description: Activation of RAR/RXR heterodimer in mouse F9 cells assessed as increase in CYP26A1 mRNA level at 10 uM by quantitative RT-PCR analysis in presence of atRA. The essentials: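 F9 teratocarcinoma cells on 0.2% gelatin-coated dishes in DMEM/10% FBS; 24 h exposure with or without atRA (0.1 μM). CYP26A1 mRNA by qRT-PCR normalized to β-actin, fold vs vehicle; means ± SD of three determinants, one of three experiments; ANOVA/Bonferroni.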

Assay [2] concerns the target T2, Oxysterols receptor LXR-alpha (Homo sapiens) (UniProt Q13133).
T2 sequence (whole entry): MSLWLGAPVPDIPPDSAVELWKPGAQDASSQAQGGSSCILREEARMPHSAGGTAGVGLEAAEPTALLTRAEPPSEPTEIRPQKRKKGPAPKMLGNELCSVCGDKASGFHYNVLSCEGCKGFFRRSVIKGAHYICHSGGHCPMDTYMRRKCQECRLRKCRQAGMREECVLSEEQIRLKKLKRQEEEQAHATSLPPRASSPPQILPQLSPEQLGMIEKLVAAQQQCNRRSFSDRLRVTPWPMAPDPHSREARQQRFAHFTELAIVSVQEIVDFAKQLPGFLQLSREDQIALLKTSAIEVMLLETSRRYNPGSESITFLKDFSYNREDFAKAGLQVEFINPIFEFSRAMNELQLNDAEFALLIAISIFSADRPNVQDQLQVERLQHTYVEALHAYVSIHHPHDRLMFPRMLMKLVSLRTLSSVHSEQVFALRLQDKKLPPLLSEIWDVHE
The experiment in a line: Activation of human LXR-alpha expressed in HEK293 cells coexpressing with pGL4.1-DR4-Luc after 24 hrs by luciferase reporter gene assay. (In general: In a reporter assay the amount or activity of a reporter protein is the signal.)

The species entered for the next assay is Homo sapiens. Description: Activation of PPARgamma/RXR heterodimer in human hepatoma cells assessed as increase in ANGPTL4 mRNA level at 10 uM by quantitative RT-PCR analysis. The gist of the method:
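HLE human hepatoma cells (DMEM, 10% FBS, 37 °C, 5% CO2) treated with or without rosiglitazone; ANGPTL4 mRNA by SYBR green qRT-PCR, β-actin-normalized delta-delta Ct, fold vs vehicle; means ± SD of three determinants, representative of three experiments.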

The nature of assay [3]: Activation of LXR in mouse C2C12 cells assessed as induction of LPL mRNA expression at 10 uM after 24 hrs by quantitative RT-PCR analysis.
Assay [4] is described as follows: Activation of LXR in mouse C2C12 cells assessed as induction of ABCA1 mRNA expression at 10 uM after 24 hrs in presence of T0901317 by quantitative RT-PCR analysis. The gist of the method: (§1)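 C2C12 myoblasts grown in DMEM/10% FBS, differentiated at confluence in 2% horse serum, medium changed every other day for 5 days; myotubes treated 24 h with or without T0901317 (1 μM). Total RNA, DNase-treated, oligo(dT) RT from 0.5 μg, SYBR green qPCR; normalized to β-actin (delta-delta Ct), fold over vehicle; mean ± SD of four determinants, one of two experiments.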

Assay [5] in a line: Activation of LXR in mouse C2C12 cells assessed as induction of ApoD mRNA expression at 10 uM after 24 hrs in presence of T0901317 by quantitative RT-PCR analysis. The gist of the method: as §1
Assay [6] concerns the target T3, Retinoic acid receptor RXR-alpha (Homo sapiens) (UniProt P19793).
T3 sequence (whole entry): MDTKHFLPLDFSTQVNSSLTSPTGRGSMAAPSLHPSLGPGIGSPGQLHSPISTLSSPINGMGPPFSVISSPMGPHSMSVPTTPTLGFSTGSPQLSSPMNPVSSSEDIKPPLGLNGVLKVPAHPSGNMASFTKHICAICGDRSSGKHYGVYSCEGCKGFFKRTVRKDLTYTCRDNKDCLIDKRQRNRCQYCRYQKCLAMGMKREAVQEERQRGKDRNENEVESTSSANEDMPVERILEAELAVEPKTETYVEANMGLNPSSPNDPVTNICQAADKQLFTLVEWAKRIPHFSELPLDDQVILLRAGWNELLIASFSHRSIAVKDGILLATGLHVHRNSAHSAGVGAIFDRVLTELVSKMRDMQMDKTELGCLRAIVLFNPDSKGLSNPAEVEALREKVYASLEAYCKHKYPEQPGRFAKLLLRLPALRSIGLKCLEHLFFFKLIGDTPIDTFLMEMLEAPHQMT
The experiment in a line: (§2) Agonist activity at human RXR-alpha expressed in HEK293 cells coexpressing with pCMX-beta-gal after 24 to 48 hrs by luciferase reporter gene assay. The essentials:
(§3)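 HEK293 cells transfected by calcium phosphate with 60 ng pCMX-hRXR-α, 150 ng CRBPII-tk-Luc and 30 ng pCMX-β-gal plus carrier pUC18 (600 ng DNA per well). After 8 h the cells were washed and exposed to compound in medium with 10% FBS for 24−48 h. Luciferase was normalized to β-galactosidase. Triplicate or quadruplicate; representative of three independent experiments; EC50 from dose-response.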

Assay [7] has as its target T4, Retinoic acid receptor RXR-alpha (Homo sapiens, UniProt P19793).
T4 sequence (P19793 whole entry): T3 sequence (whole entry)
The assay is described as §2. The essentials: as §3

Consider `CC(C)=CCc1cc([C@@H]2CC(=O)c3ccc(O)c(CC=C(C)C)c3O2)cc2c1OC(C(C)(C)O)C2` (stereo not given in full), for which the result (with RAW264.7; in assay [1]; in the assay on F9; in the assay listed under Homo sapiens; in assay [3]; in [4]) was Active. Moreover, the result in [2] and in assay [5] was inactive. The Activity entry in [6] was “Dose-dependent effect”. The EC50 in assay [7] was 770 nM.
